Experimental data: ChEMBL document CHEMBL3751681, “Natural product-based synthesis of novel anti-infective isothiocyanate- and isoselenocyanate-functionalized amphilectane diterpenes” (Bioorg Med Chem Lett, 2016)
Values after ≈ are worked out from the molar mass of the structure shown.

Tests used:
[1] = system: Mycobacterium tuberculosis; assay: Antimycobacterial activity against Mycobacterium tuberculosis H37Rv ATCC 27294 by microplate alamar blue assay; type: functional
In short: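 Mtb H37Rv tested in the microplate Alamar blue assay; rifampicin served as positive control.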

[2] = Selectivity index, ratio of IC50 for African green monkey Vero cells to MIC for Mycobacterium tuberculosis H37Rv ATCC 27294; type: toxicity, cell-based; details: read-out: Selectivity Index
Vero = assay: Cytotoxicity against African green monkey Vero cells by MTS assay; type: cell-based; details: Chlorocebus sabaeus
[3] = Selectivity index, ratio of IC50 for African green monkey Vero cells to IC50 for chloroquine-sensitive Plasmodium falciparum 3D7; type: toxicity, cell-based; details: read-out: Ratio IC50
Plasmodium falciparum [4] = assay: Antiplasmodial activity against chloroquine-resistant Plasmodium falciparum Dd2 infected in human RBCs after 72 hrs by SYBR Green based parasite proliferation assay; type: functional, organism-based; details: Dd2, 72 h
In short: (§1)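 P. falciparum (3D7 or Dd2) grown in human O+ erythrocytes in RPMI 1640 with gentamicin, hypoxanthine, HEPES, bicarbonate, glucose, Albumax and 5% human serum. Gassed with 3% CO2, 1% O2, 96% N2 and held at 37°C. Parasites exposed to serial compound dilutions for 72 h. Parasite DNA increase read by SYBR Green fluorescence (ex 495, em 525 nm).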

Plasmodium falciparum [5] = assay: Antiplasmodial activity against chloroquine-sensitive Plasmodium falciparum 3D7 infected in human RBCs after 72 hrs by SYBR Green based parasite proliferation assay; type: functional, organism-based; details: 3D7, 72 h; in short: as §1
[6] = Selectivity index, ratio of IC50 for African green monkey Vero cells to IC50 for chloroquine-resistant Plasmodium falciparum Dd2; type: toxicity, cell-based; details: read-out: Ratio IC50

Row | Structure (SMILES) | MIC [1] | selectivity ratio [2] | IC50 (Vero) | selectivity ratio [3] | IC50 (Plasmodium falciparum [4]) | IC50 (Plasmodium falciparum [5]) | selectivity ratio [6]
1 | CO[C@H]1/C=C/O[C@@]2(C)Oc3c(C)c(O)c4c(O)c(c(/C=N/N5CCN(C)CC5)c(O)c4c3C2=O)NC(=O)/C(C)=C\C=C\[C@H](C)[C@H](O)[C@@H](C)[C@@H](O)[C@@H](C)[C@H](OC(C)=O)[C@@H]1C [RIFAMPIN] | 0.09 µM (≈ 0.0741 µg/mL) | > 1100 | > 100 µM | – | – | – | –
2 | C=C1CC[C@@]2(N=C=[Se])[C@H]3[C@H](CC[C@@H]2C)[C@@H](C)C[C@@H](CC(C)(C)N=C=[Se])[C@H]13 | 3.9 µM (≈ 1.88 µg/mL) | 12.4 | 48.6 µM | 19400 | 0.0066 µM | 0.0025 µM | 7360
3 | C=C1CC[C@@]2(N=C=S)[C@H]3[C@H](CC[C@@H]2C)[C@@H](C)C[C@@H](CC(C)(C)N=C=S)[C@H]13 | 99.1 µM (≈ 38.5 µg/mL) | > 1 | > 100 µM | > 8 | 11.6 µM | 11.8 µM | > 9
4 | [C-]#[N+]C(C)(C)C[C@@H]1C[C@H](C)[C@H]2CC[C@H](C)[C@@]3([N+]#[C-])CCC(=C)[C@@H]1[C@H]23 [DIISOCYANOAMPHILECTENE] | 9.8 µM (≈ 3.18 µg/mL) | 10.2 | – | 83100 | 0.0031 µM | – | 32200
